Source: ChEMBL document CHEMBL5506014, “Monophosphoryl Lipid A-Rhamnose Conjugates as a New Class of Vaccine Adjuvants” (J Med Chem, 2024)
Calls of active or inactive are those of the source.

Key:
Type in all cases: functional, organism-based
Conditions in all cases: time 38.0 day
Mus musculus [1] = assay: Immuno-adjuvant activity in sc dosed C57BL/6J mouse model assessed as increase in anti-KLH IgM antibodies level administered on day 1, 15, 22, and 29 and measured on day 27, 31 and 38 by ELISA analysis
Method in brief: (§1)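 Female C57BL/6 mice, 6−8 weeks old, were given s.c. 0.1 mL doses of KLH-sTn (8.0 μg sTn antigen). The conjugate was mixed 1:1 with PBS, Alum, or a liposomal adjuvant. Liposomes were MPLA-Rha conjugate:DSPC:cholesterol at a 10:65:50 molar ratio, hydrated in 20 mM HEPES pH 7.5 with 150 mM NaCl. Pre-immunization day 0 blood served as blank.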

Mus musculus [2] = assay: Immuno-adjuvant activity in sc dosed C57BL/6J mouse model assessed as increase in anti-sTn IgG antibodies level administered on day 1, 15, 22, and 29 and measured on day 27, 31 and 38 by ELISA analysis; method in brief: as §1
Mus musculus [3] = assay: Immuno-adjuvant activity in sc dosed C57BL/6J mouse model assessed as increase in IgG antibody administered on day 1, 15, 22, and 29 and measured on day 27, 31 and 38 by ELISA analysis; method in brief: as §1
Mus musculus [4] = assay: Immuno-adjuvant activity in sc dosed C57BL/6J mouse model assessed as increase in anti-KLH IgG antibodies level administered on day 1, 15, 22, and 29 and measured on day 27, 31 and 38 by ELISA analysis; method in brief: as §1
Mus musculus [5] = assay: Immuno-adjuvant activity in sc dosed C57BL/6J mouse model assessed as increase in anti-KLH antibodies level administered on day 1, 15, 22, and 29 and measured on day 27, 31 and 38 by ELISA analysis; method in brief: as §1
Mus musculus [6] = assay: Immuno-adjuvant activity in sc dosed C57BL/6J mouse model assessed as increase in anti-KLH total antibodies level administered on day 1, 15, 22, and 29 and measured on day 27, 31 and 38 by ELISA analysis; method in brief: as §1
Mus musculus [7] = assay: Immuno-adjuvant activity in sc dosed C57BL/6J mouse model assessed as increase in IgM antibody level administered on day 1, 15, 22, and 29 and measured on day 27, 31 and 38 by ELISA analysis; method in brief: as §1

Measured: Activity

CCCCCCCCCCCC(=O)O[C@H](CCCCCCCCCCC)CC(=O)N[C@H]1[C@H](OC[C@H]2O[C@@H](OCCNC(=O)CCO[C@@H]3O[C@@H](C)[C@H](O)[C@@H](O)[C@H]3O)[C@H](NC(=O)C[C@@H](CCCCCCCCCCC)OC(=O)CCCCCCCCCCC)[C@@H](OC(=O)C[C@H](O)CCCCCCCCC)[C@@H]2O)O[C@H](CO)[C@@H](OP(=O)(O)O)[C@@H]1OC(=O)C[C@H](O)CCCCCCCCC
active: all assays above

CCCCCCCCCCCC(=O)O[C@H](CCCCCCCCCCC)CC(=O)N[C@H]1[C@H](OC[C@H]2O[C@@H](OC)[C@H](NC(=O)C[C@@H](CCCCCCCCCCC)OC(=O)CCCCCCCCCCC)[C@@H](OC(=O)C[C@H](O)CCCCCCCCC)[C@@H]2O)O[C@H](CNC(=O)CCO[C@H]2O[C@@H](C)[C@H](O)[C@@H](O)[C@H]2O)[C@@H](OP(=O)(O)O)[C@@H]1OC(=O)C[C@H](O)CCCCCCCCC
active: Mus musculus [3] | Mus musculus [7]

CCCCCCCCCCCC(=O)O[C@H](CCCCCCCCCCC)CC(=O)N[C@H]1[C@H](OC[C@H]2O[C@@H](OCCNC(=O)CCO[C@H]3O[C@@H](C)[C@H](O)[C@@H](O)[C@H]3O)[C@H](NC(=O)C[C@@H](CCCCCCCCCCC)OC(=O)CCCCCCCCCCC)[C@@H](OC(=O)C[C@H](O)CCCCCCCCC)[C@@H]2O)O[C@H](CO)[C@@H](OP(=O)(O)O)[C@@H]1OC(=O)C[C@H](O)CCCCCCCCC
not listed: Mus musculus [2] | Mus musculus [5]
active: all other assays above

CCCCCCCCCCCC(=O)O[C@H](CCCCCCCCCCC)CC(=O)N[C@H]1[C@H](OC[C@H]2O[C@@H](OC)[C@H](NC(=O)C[C@@H](CCCCCCCCCCC)OC(=O)CCCCCCCCCCC)[C@@H](OC(=O)C[C@H](O)CCCCCCCCC)[C@@H]2O)O[C@H](CNC(=O)CCO[C@@H]2O[C@@H](C)[C@H](O)[C@@H](O)[C@H]2O)[C@@H](OP(=O)(O)O)[C@@H]1OC(=O)C[C@H](O)CCCCCCCCC
active: Mus musculus [2] | Mus musculus [3] | Mus musculus [5] | Mus musculus [7]
